# Thrombin inh: inhibitors of human thrombin. P00734. alpha-thrombin, Boc-VPR-AMC fluorogenic substrate cleavage. hit rate 0.26% among 220,000. inhibition, % at 5 µM;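 active means inhibition at or above 40%; inactive means inhibition below 40%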;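 further: 0% = enzyme with no compound and 100% = wells without enzyme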
#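 Material: human alpha-thrombin protein. Incubation: reaction at ambient temperature. Technique: fluorescence of released AMC, ex 355 nm, em 460 nm. Control set: no-compound enzyme wells and no-enzyme blanks. Also added: Boc-VPR-AMC substrate, 15 µM final. Buffer or medium: pH 7.5 Tris (50 mM) with NaCl 150 mM, Tween 20 0.05%.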
# Calpain2 inh: calpain II (pig) inhibition. purified calpain II, fluorogenic peptide substrate, 30 min. inhibition, % at 16 µM. hit rate 0.37% among 220,000;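 active means inhibition above about 50%, limit read from the data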
# KLK5 inh: blocks human kallikrein 5 protease activity. Q9Y337. recombinant hK5, fluorogenic AMC substrate cleavage. inhibition, % at 5 µM. hit rate 0.59% among 210,000. AID 873;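 active means inhibition of 40% or more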;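 further: 0% = enzyme controls without compound and 100% = no-enzyme blanks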
# FXIIa inh 1536: blocks human coagulation factor XIIa protease activity; AID 800; inhibition, % at 5 µM; purified FXIIa, Boc-QGR-AMC fluorogenic substrate, 2 h; hit rate 0.3% among 220,000; in the data active means inhibition above about 40%;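 further: 0% = enzyme with no compound and 100% = blank without enzyme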
# Target sequence (P00748 20-372 limits assumed): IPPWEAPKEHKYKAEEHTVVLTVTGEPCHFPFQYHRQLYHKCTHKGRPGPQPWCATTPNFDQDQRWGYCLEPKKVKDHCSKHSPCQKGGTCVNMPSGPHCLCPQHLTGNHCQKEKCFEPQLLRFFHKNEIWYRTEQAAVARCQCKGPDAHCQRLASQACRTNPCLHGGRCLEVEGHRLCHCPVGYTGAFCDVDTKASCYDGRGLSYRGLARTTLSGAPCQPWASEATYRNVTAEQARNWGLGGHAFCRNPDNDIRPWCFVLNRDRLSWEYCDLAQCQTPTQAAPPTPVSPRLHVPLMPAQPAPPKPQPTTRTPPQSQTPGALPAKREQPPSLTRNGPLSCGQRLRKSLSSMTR
# Target sequence (P00748 373-615 limits assumed): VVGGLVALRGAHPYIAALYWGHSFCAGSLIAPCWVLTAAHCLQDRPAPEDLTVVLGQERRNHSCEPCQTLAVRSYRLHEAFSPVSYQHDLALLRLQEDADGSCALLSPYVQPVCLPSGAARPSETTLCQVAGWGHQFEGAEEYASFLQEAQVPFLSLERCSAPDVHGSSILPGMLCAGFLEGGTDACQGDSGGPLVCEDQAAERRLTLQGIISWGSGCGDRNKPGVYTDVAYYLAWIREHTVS
# FXIa inh 1536: blocks human coagulation factor XIa protease activity; purified FXIa, Boc-Glu-Ala-Arg-AMC fluorogenic substrate; P03951; AID 798; hit rate 0.14% among 220,000; inhibition, % at 5 µM;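 active means inhibition of at least 40%; inactive means inhibition below 40%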;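 further: fluorescence of freed AMC excited at 355 nm; 0% = enzyme without compound and 100% = no enzyme blank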
# An asterisk follows results filed as active; x = not tested or not shown. Compounds with a hit are over-represented: about 1.4% of the library has one in this group of screens.
SMILES,Thrombin inh,Calpain2 inh,KLK5 inh,FXIIa inh 1536,FXIa inh 1536
CC(=O)NC(Cc1ccccc1C)C(=O)NC1CCN(C(=O)c2ccc(C)cc2)CC1 (stereo unspecified),-7.1,17.6,-0.7,6.2,-4.4
O=C(/C=C/c1ccc(S(=O)(=O)N2CCOCC2)cc1)OCC(=O)c1ccc([N+](=O)[O-])cc1,-4.9,-22.6,-2.1,0.3,-4.0
CC(C)(C)N=C1C([N+](=O)[O-])=CC=C2C1=NC1(CCCCC1)N2O,3.1,-1.6,-0.8,13.4,9.2
Cc1ccc(S(=O)(=O)N2CCCC2C(=O)O)cc1 (stereo unspecified),-9.4,-19.2,-9.6,10.1,-3.2
O=C(Cc1ccccc1)NC(NC(=S)Nc1cc(Cl)ccc1Cl)C(Cl)(Cl)Cl (stereo unspecified),15.8,50.6*,17.6,103.2*,19.9
Cc1csc(NC(=O)C2CCN(C(=O)c3ccccc3C)CC2)n1,-11.2,26.7,-0.8,4.8,-4.9
COc1cc(/C=N/NC(=O)c2sc(N)c(C#N)c2C)cc(Br)c1O,5.5,-169.5,-14.3,17.0,-22.2
COc1ccc(CNc2ccc([N+](=O)[O-])cc2C)cc1,-1.6,82.4*,2.5,6.1,-0.8
Cc1cc(OCC(=O)Nc2nnc(C3CC3)s2)ccc1[N+](=O)[O-],0.4,-30.9,-6.5,1.3,-5.1
O=C(CN1CCOCC1)N1CCc2ccccc2C(c2ccccc2)C1 (stereo unspecified),20.4,3.1,72.8*,-1.7,9.8
CCOc1ccccc1NC(=S)NCc1ccco1,16.9,6.9,44.6*,17.7,-1.6
Cc1cc(C(F)(F)F)c(C#N)c(SCC(=O)NC(C)(C)C)n1,7.7,24.1,41.8*,35.9,15.7
CCOC(=O)Cc1csc(NC(=O)CCC(=O)O)n1,-2.3,2.7,-0.3,5.5,1.4
O=c1c2c(-c3cccs3)csc2ncn1-n1cccc1,-6.4,81.5*,-6.9,0.6,1.9
Cc1cc(OCC(=O)Nc2ccc(CN3CCCCC3)cc2)ccc1Cl,16.3,23.5,42.4*,21.2,28.9
O=C(CCCCn1c(=O)c2ccccc2n(CC(=O)Nc2ccc(F)cc2)c1=O)NCc1ccco1,-8.6,63.6*,3.5,0.5,3.7
CC(C)Cn1c(-c2ccc(Br)cc2)c[nH]c1=S,-3.4,75.5*,6.4,12.4,2.8
C=C(C)c1cccc(C(C)(C)NC(=O)NCc2ccc(OC)cc2)c1,-8.0,-5.2,-4.9,2.2,4.0
Cc1noc(C)c1-c1nc(CSc2ccccc2)no1,-1.8,-0.1,4.2,8.4,6.0
Cc1ccc(OCC(=O)N2CCC(N3CCCCCC3)CC2)cc1,41.6*,-13.2,-32.4,-1.3,-13.8
Cc1cc(NC(=O)C(=O)c2cn(C)c3ccccc23)no1,-6.9,-5.3,4.7,8.0,-3.5
COc1ccc(-c2csc(NC(=O)c3ccccc3NS(=O)(=O)c3ccc(F)c(F)c3)n2)cc1,-2.1,60.5*,-24.3,-6.5,-2.2
CSCCC(=O)Nc1cc(S(=O)(=O)N2CCOCC2)ccc1N1CCN(C)CC1,0.1,-4.3,-5.7,-2.2,0.2
CCC(=O)N1c2ccccc2NC2=C(C(=O)CCC2)C1c1ccc(N(C)C)cc1 (stereo unspecified),13.9,14.7,43.2*,8.9,4.8
O=C(CSc1nnc(COc2ccccc2)n1Cc1ccco1)c1ccc(F)cc1,-9.4,39.5,-2.8,61.8*,27.5
SMILES,Thrombin inh,Calpain2 inh,KLK5 inh,FXIIa inh 1536,FXIa inh 1536
COc1ccc(C2C3C(=O)N(Cc4ccccc4)C(=O)C3ON2c2ccccc2)c(OC)c1OC (stereo unspecified),19.4,25.5,52.3*,13.4,7.4
CN(C)S(=O)(=O)Oc1ccsc1C(=O)Nc1ccc(Br)cc1,-8.3,-10.8,-7.9,5.9,-3.1
O=C(CNc1c(Br)cc(Br)cc1Br)NN=C1CCCCC1,-3.0,-4.3,-10.4,13.7,6.0
CC(C)C(=O)Nc1ccc(C(=O)NNC(=S)NC(=O)c2ccco2)cc1,2.3,12.8,-28.4,14.2,1.7
Cc1ccc(C)c(N2CCN(C(=O)C3CCCCN3S(=O)(=O)c3ccc(F)cc3)CC2)c1 (stereo unspecified),-7.0,57.5*,-6.8,3.4,0.0
CS(=O)(=O)Nc1ccc(C(=O)N2CCc3ccccc3C2)cc1,4.1,10.3,x,5.8,1.6
O=C(c1cccs1)n1nc(-c2cccnc2)nc1NCc1ccco1,83.2*,10.8,-6.4,11.9,16.9
CCNc1nc(-c2ccc(OC(F)F)cc2)c(C)s1,-0.6,31.5,x,3.5,-0.4
COc1ccc(-n2c(O)c(C=Nc3ccccc3)c3ccccc3c2=O)cc1,40.2*,-99.5,2.6,9.2,-1.8
Cc1ccc(S(=O)(=O)N/N=C\c2cn(-c3ccccc3)nc2-c2ccccc2)cc1,-1.1,-91.4,-4.5,5.4,-0.7
NC(=O)c1ccc(NC(=O)c2cnc3ccccc3n2)cc1,2.4,-14.4,-4.1,1.4,-3.9
COc1cc(CNC(C)(C)CO)ccc1OCC(=O)Nc1ccc(Br)cc1,2.8,10.3,41.7*,8.8,-6.8
Cc1cc(F)ccc1S(=O)(=O)Nc1ccccc1C(=O)NCc1ccccn1,36.2,-77.3,49.9*,28.8,34.3
C=CCn1c(COc2ccc(OC)cc2)nnc1SCn1nnc2ccccc2c1=O,-1.7,-1.1,-19.4,4.3,-2.7
Cc1ccc(Cl)cc1N1CCN(C(=O)CN2C(=O)c3cccc4cccc2c34)CC1,23.6,-168.0,62.5*,6.8,4.1
C=CCn1c(SCC(=O)Nc2nc(C)cs2)nnc1C(NC(=O)c1ccccc1)C(C)C (stereo unspecified),18.2,21.7,51.1*,15.4,4.4
Cc1cc(NS(=O)(=O)c2ccc(NC(=O)CSc3nnc(-c4ccco4)n3N)cc2)nc(C)n1,61.9*,32.1,28.5,-8.5,-8.4
COCc1cc(=O)n2[nH]c(-c3cccs3)cc2n1,-11.7,-74.1,-9.6,3.0,-1.6
CN1CCC/C1=C/C=C1\SC(=S)NC1=O,26.6,59.7*,15.5,17.1,19.1
Cc1ccc([N+](=O)[O-])c(C)[n+]1C,-2.3,-23.4,-8.8,7.0,-2.5
CCn1c(SCC(=O)Nc2cccnc2Cl)nnc1-c1ccccc1,25.1,21.3,62.0*,105.9*,8.1
COC(=O)c1ccccc1NC(=S)NC(=O)COc1ccc(C(C)C)cc1,-4.6,16.0,-12.0,9.1,2.7
Cc1cccc(OCCSc2nc3ncnc(N)c3[nH]2)c1,-0.3,18.7,-9.8,0.1,-6.0
N#CNC(=Nc1ccc(Cl)cc1)Oc1ccccc1,-6.5,-4.3,4.7,14.8,5.1
CC1(C)N=c2ccc([N+](=O)[O-])c(N)c2=[N+]1[O-],20.2,24.4,22.0,24.1,40.0*
Cc1ccccc1NC(=S)NCc1ccco1,-5.2,-9.8,-12.9,15.0,9.6
CCC(=O)n1nc(-c2cccnc2)nc1NCc1cccs1,100.1*,-27.6,2.3,11.2,1.9
CS(=O)(=O)c1ccc(C(=O)N2CCc3ccccc3C2)cc1,-4.0,59.5*,-7.0,4.8,-3.0
CC(=O)c1ccc(Nc2cc(C)nc3c(C)cc(C)cc23)cc1,10.7,21.1,44.0*,30.8,26.0

# Screening results as filed in PubChem BioAssay.
